The subject of one assay is PC-3. Put plainly: Antiproliferative activity against human PC-3 cells assessed as inhibition of cell growth incubated for 72 hrs by MTS assay. Type of assay: functional, cell-based. Conditions: PC-3, 72 h. The procedure, abridged: (§1)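 Cells were grown at 37°C under 5% CO₂: PC3 in RPMI-1640, MDA-MB-231 in DMEM, and SKBr3 in McCoy's. They were seeded at 2000 cells/well and left for 24 h, then exposed for 72 h to varying concentrations or vehicle (0.5% DMSO final). Viability was read by MTS/PES absorbance at 490 nm relative to control. IC50 came from concentration-response curves; values are means ± SD of two independent experiments.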

The subject of the next assay is MDA-MB-231. Put plainly: Antiproliferative activity against human MDA-MB-231 cells assessed as inhibition of cell growth incubated for 72 hrs by MTS assay. To be noted: MDA-MB-231, 72 h. Type of assay: functional, cell-based. The procedure, abridged:
as §1

In assay [1] the test system is SK-BR-3. The experiment in a line: Antiproliferative activity against human SK-BR-3 cells assessed as inhibition of cell growth incubated for 72 hrs by MTS assay. To be noted: SK-BR-3, 72 h. In kind it is functional, cell-based. Summed up: as §1
The target of assay [2] is T1, Heat shock protein HSP90 (Homo sapiens) (UniProt P07900+P08238). The experiment in a line: Inhibition of C-terminal HSP90 in human SK-BR-3 cells assessed as HER-2 degradation incubated for 24 hrs by Western blot analysis. In kind it is cell-based. Conditions: dose 0.1-10 µM. The procedure, abridged:
(§2)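 SKBr3 cells were seeded at 700,000/well and grown to ~80% confluency. They were treated for 24 h with compound or vehicle (1% DMSO), then lysed in Triton/SDS buffer with protease and phosphatase inhibitors. Protein (20 ug, BCA-normalized) was run on 10% SDS-PAGE and transferred to PVDF. Blots were probed overnight at 4°C with 1:1000 anti-HER2, Hsp70, Hsp90, Akt, CDK6 or β-actin, then detected by HRP secondary and ECL.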

Assay [3] has as its target T1, Heat shock protein HSP90 (Homo sapiens). The experiment in a line: Inhibition of C-terminal HSP90 in human SK-BR-3 cells assessed as reduction in HSR induction with constant Hsp70 level at 0.1 to 10 uM incubated for 24 hrs by Western blot analysis. In kind it is cell-based. Conditions: dose 0.1-10 µM. The procedure, abridged: as §2
The subject of assay [4] is SK-BR-3. Put plainly: Effect on HSP90 independent beta-actin protein level in human SK-BR-3 cells at 0.1 to 10 uM incubated for 24 hrs by Western blot analysis. In kind it is functional, cell-based. Conditions: dose 0.1-10 µM. The procedure, abridged: as §2
Assay [5] concerns the target T1, Heat shock protein HSP90 (Homo sapiens). Put plainly: Inhibition of C-terminal HSP90 in human SK-BR-3 cells at 0.1 to 10 uM incubated for 24 hrs by Western blot analysis. Conditions: dose 0.1-10 µM.
The subject of assay [6] is SK-BR-3. The experiment in a line: Antiproliferative activity against human SK-BR-3 cells. In kind it is functional, cell-based. Summed up: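 They were seeded at 2000 cells/well and left for 24 h, then exposed for 72 h to varying concentrations or vehicle (0.5% DMSO final). Viability was read by MTS/PES absorbance at 490 nm relative to control. IC50 came from concentration-response curves; values are means ± SD of two independent experiments.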

SMILES strings stand for the structures. Activity calls are given as the source filed them. No cut-off for these calls is given here.

The values that follow come from ChEMBL document CHEMBL5344476, “Development of Hsp90 C-terminal inhibitors with noviomimetics that manifest anti-proliferative activities” (RSC Med Chem, 2024).

`COc1cccc(-c2cc(C(=O)NCCc3ccc(OC4CCC(C(=O)Nc5ccccc5)CC4)cc3-c3cccc(F)c3)ccc2OC)c1` (stereo unspecified): the half-maximal inhibitory concentration (IC50) in the assay with PC-3, in the assay on MDA-MB-231 and with SK-BR-3 [1] was over 50 µM each time.

In the case of `COc1cccc(-c2cc(C(=O)NCCc3ccc(OC4CCN(C(C)C)CC4)cc3-c3cccc(F)c3)ccc2OC)c1`, the figures for the IC50 with PC-3, in the assay on MDA-MB-231 and in the assay with SK-BR-3 [1] were 13.6 µM, 9.35 µM and 6.61 µM, respectively.

For `COc1cccc(-c2cc(C(=O)NCCc3ccc(OC4CCN(Cc5ccccc5)CC4)cc3-c3cccc(F)c3)ccc2OC)c1`, the IC50 in the assay on PC-3, in the assay on MDA-MB-231 and with SK-BR-3 [1] was over 50 µM each time.

Regarding `COc1cccc(-c2cc(C(=O)NCCc3ccc(OC4CCC(C(=O)Oc5ccccc5)CC4)cc3-c3cccc(F)c3)ccc2OC)c1` (stereo unspecified), the half-inhibitory concentration (IC50) in the assay on PC-3, in the assay on MDA-MB-231 and with SK-BR-3 [1] was over 50 µM throughout.

With `COc1cccc(-c2cc(C(=O)NCCc3ccc(OC4CCC(SCc5ccccc5)CC4)cc3-c3cccc(F)c3)ccc2OC)c1` (stereo unspecified), the half-maximal inhibitory concentration (IC50) in the assay on PC-3, with MDA-MB-231 and with SK-BR-3 [1] was over 50 µM throughout.

Take `COc1cccc(-c2cc(C(=O)NCCc3ccc(OC4CCC(CCc5ccccc5)CC4)cc3-c3cccc(F)c3)ccc2OC)c1` (stereo unspecified): the half-inhibitory concentration (IC50) in the assay on PC-3, in the assay with MDA-MB-231 and with SK-BR-3 [1] was over 50 µM throughout.

Turning to `COc1cccc(-c2cc(C(=O)NCCc3ccc(OC4CCNCC4)cc3-c3cccc(F)c3)ccc2OC)c1`, the IC50 turned out to be 3.08 µM with PC-3, 3.29 µM in the assay on MDA-MB-231 and 0.9 µM in the assay on SK-BR-3 [1]. In addition, in assay [2], the inhibition result was “Dose-Dependent Effect”. The inhibition result in assay [3] and in assay [5] was “Active” throughout. In addition, the outcome in the assay on SK-BR-3 [4] was inactive.

`COc1cccc(-c2cc(C(=O)NCCc3ccc(OC4CCC(CNc5ccccc5)CC4)cc3-c3cccc(F)c3)ccc2OC)c1` (stereo unspecified): the IC50 in the assay with PC-3, in the assay on MDA-MB-231 and in the assay on SK-BR-3 [1] was over 50 µM throughout.

On to `COc1cccc(-c2cc(C(=O)NCCc3ccc(OC4CCC(OCc5ccccc5)CC4)cc3-c3cccc(F)c3)ccc2OC)c1` (stereo unspecified), for which the IC50 in the assay on PC-3, in the assay with MDA-MB-231 and in the assay with SK-BR-3 [1] was over 50 µM each time.

For `COc1cccc(-c2cc(C(=O)NCCc3ccc(OC4CCCCC4)cc3-c3cccc(F)c3)ccc2OC)c1`, the IC50 in the assay on PC-3, with MDA-MB-231 and in the assay with SK-BR-3 [1] was over 50 µM in each case.

For the compound `CC(C)=CCc1cc(C(=O)NCCc2ccc(OC3CCC(CCc4ccccc4)CC3)cc2-c2cccc(F)c2)ccc1O` (stereo unspecified), the half-maximal inhibitory concentration (IC50) with PC-3, with MDA-MB-231 and with SK-BR-3 [1] was over 50 µM each time.

`COc1cccc(-c2cc(C(=O)NCCc3ccc(OCCCB(O)O)cc3-c3cccc(F)c3)ccc2OC)c1`: the figures for the IC50 in the assay with PC-3, with MDA-MB-231 and in the assay with SK-BR-3 [1] were 13.3 µM, 36.6 µM and 21.6 µM, respectively.

For `COC(=O)C1CCC(Oc2ccc(CCNC(=O)c3ccc(OC)c(-c4cccc(OC)c4)c3)c(-c3cccc(F)c3)c2)CC1` (stereo unspecified), the IC50 with PC-3, in the assay on MDA-MB-231 and in the assay on SK-BR-3 [1] was over 50 µM in each case.

With `COc1cccc(-c2cc(C(=O)NCCc3ccc(OC4CCC(Cc5ccccc5)CC4)cc3-c3cccc(F)c3)ccc2OC)c1` (stereo unspecified), the IC50 in the assay on PC-3, in the assay with MDA-MB-231 and with SK-BR-3 [1] was over 50 µM in each case.

For the compound `CNC(=O)C1CCC(Oc2ccc(CCNC(=O)c3ccc(OC)c(-c4cccc(OC)c4)c3)c(-c3cccc(F)c3)c2)CC1` (stereo unspecified), the IC50 in the assay on PC-3, in the assay with MDA-MB-231 and with SK-BR-3 [1] was over 50 µM throughout.

Regarding `COc1cccc(-c2cc(C(=O)NCCc3ccc(OC4CCOCC4)cc3-c3cccc(F)c3)ccc2OC)c1`, the IC50 with PC-3, in the assay on MDA-MB-231 and in the assay on SK-BR-3 [1] was over 50 µM in each case.

`COc1cccc(-c2cc(C(=O)NCCc3ccc(OC4CCC(C(F)(F)Oc5ccccc5)CC4)cc3-c3cccc(F)c3)ccc2OC)c1` (stereo unspecified): the half-inhibitory concentration (IC50) with PC-3, in the assay with MDA-MB-231 and in the assay with SK-BR-3 [1] was over 50 µM in each case.

On to `CC(C)=CCc1cc(C(=O)NCCc2ccc(OC3CCC(SCc4ccccc4)CC3)cc2-c2cccc(F)c2)ccc1O` (stereo unspecified), for which the 50% inhibitory concentration (IC50) in the assay on PC-3, in the assay on MDA-MB-231 and in the assay with SK-BR-3 [1] was over 50 µM in each case.

Regarding `CC(=O)NCCc1ccc(OC2CCC(OCc3ccccc3)CC2)cc1-c1cccc(F)c1` (stereo unspecified), the half-inhibitory concentration (IC50) in the assay with SK-BR-3 [6] is over 50 µM.

As to `COc1cccc(-c2cc(C(=O)NCCc3ccc(OC4CCC(COc5ccccc5)CC4)cc3-c3cccc(F)c3)ccc2OC)c1` (stereo unspecified), the IC50 with PC-3, in the assay on MDA-MB-231 and with SK-BR-3 [1] was over 50 µM in each case.

`CCCN1CCC(Oc2ccc(CCNC(=O)c3ccc(OC)c(-c4cccc(OC)c4)c3)c(-c3cccc(F)c3)c2)CC1`: the IC50 in the assay with PC-3 was 11 µM; with MDA-MB-231, 6.37 µM; with SK-BR-3 [1], 0.56 µM.

As to `CCN1CCC(Oc2ccc(CCNC(=O)c3ccc(OC)c(-c4cccc(OC)c4)c3)c(-c3cccc(F)c3)c2)CC1`, the IC50 is 13.5 µM in the assay on PC-3, 8.46 µM in the assay on MDA-MB-231 and 6.6 µM in the assay with SK-BR-3 [1].

As to `COc1cccc(-c2cc(C(=O)NCCc3ccc(OC4CCC(CSc5ccccc5)CC4)cc3-c3cccc(F)c3)ccc2OC)c1` (stereo unspecified), the IC50 in the assay on PC-3, in the assay on MDA-MB-231 and in the assay with SK-BR-3 [1] was over 50 µM in each case.

On to `COc1cccc(-c2cc(C(=O)NCCc3ccc(OCCCB4OC(C)(C)C(C)(C)O4)cc3-c3cccc(F)c3)ccc2OC)c1`, for which the IC50 in the assay on PC-3 was determined as 8.07 µM; in the assay on MDA-MB-231 it was 35.1 µM; in the assay on SK-BR-3 [1], 15.3 µM.

In the case of `CC(C)=CCc1cc(C(=O)NCCc2ccc(OC3CCC(Cc4ccccc4)CC3)cc2-c2cccc(F)c2)ccc1O` (stereo unspecified), the IC50 in the assay with PC-3, in the assay with MDA-MB-231 and in the assay on SK-BR-3 [1] was over 50 µM in each case.

As for `CCCC1CCC(Oc2ccc(CCNC(=O)c3ccc(OC)c(-c4cccc(OC)c4)c3)c(-c3cccc(F)c3)c2)CC1` (stereo unspecified), the IC50 in the assay on PC-3, in the assay with MDA-MB-231 and in the assay on SK-BR-3 [1] was over 50 µM in each case.

Take `C=CCN1CCC(Oc2ccc(CCNC(=O)c3ccc(OC)c(-c4cccc(OC)c4)c3)c(-c3cccc(F)c3)c2)CC1`: the IC50 with PC-3 was determined as 12.7 µM; with MDA-MB-231 it was 7.35 µM; with SK-BR-3 [1] it was 6.43 µM.

With `COc1cccc(-c2cc(C(=O)NCCc3ccc(OC4CCN(C)CC4)cc3-c3cccc(F)c3)ccc2OC)c1`, the IC50 with PC-3 was 6.6 µM; in the assay with MDA-MB-231, 4.87 µM; in the assay with SK-BR-3 [1], 3.46 µM.
